ChEMBL document CHEMBL1155468, “Syntheses and evaluation of anticonvulsant profile and teratogenicity of novel amide derivatives of branched aliphatic carboxylic acids with 4-aminobenzensulfonamide” (J Med Chem, 2010)
Calls of active or inactive are those of the source. The calls are words filed in the database; no cut-off is given here.

Tests used:
Mus musculus [1] = experiment: Anticonvulsant activity in CF1 albino mouse assessed as inhibition of maximal electroshock-induced seizures at 30 mg/kg, ip after 0.5 hrs; format: functional, organism-based; design: dose 30 mg/kg
How it was run: (§1)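 Test compounds suspended in 0.5% methylcellulose and given ip to adult male CF no. 1 albino mice (18-25 g) at 0.01 mL/g body weight before maximal electroshock challenge.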

Mus musculus [2] = experiment: Anticonvulsant activity in CF1 albino mouse assessed as inhibition of subcutaneous pentylenetetrazole-induced seizures at 300 mg/kg, ip after 0.5 hrs; format: functional, organism-based; design: dose 300 mg/kg
How it was run: (§2)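 Adult male CF no. 1 albino mice (18-25 g) dosed ip with compound suspended in 0.5% methylcellulose (0.01 mL/g). Convulsant: pentylenetetrazol dissolved in 0.9% saline as a 0.85% solution for mice, given subcutaneously.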

Mus musculus [3] = experiment: Neurotoxicity in CF1 albino mouse assessed as motor impairment at 100 mg/kg, ip after 0.5 hrs; format: toxicity, organism-based; design: dose 100 mg/kg, route intraperitoneal; details: in vivo
Mus musculus [4] = experiment: Anticonvulsant activity in CF1 albino mouse assessed as inhibition of subcutaneous pentylenetetrazole-induced seizures at 300 mg/kg, ip after 4 hrs; format: functional, organism-based; design: dose 300 mg/kg; how it was run: as §2
Mus musculus [5] = experiment: Teratogenic effect in SWV mouse assessed as resorptions at 562 mg/kg, ip administered on morning of day 8 of gestation; format: toxicity, organism-based; design: dose 562 mg/kg, route intraperitoneal; details: in vivo
How it was run: (§3)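 SWV inbred mice: two-month-old nulligravid females mated overnight with males and checked for vaginal plugs next morning; gestation onset taken as 10 p.m. the previous night. On gestation day 8.5 each dam got one ip injection, 0.55–2.7 mmol/kg, in 25% aqueous Cremophor EL (vehicle controls dosed alike), 10 μL/g body weight. Litters and implants tallied; resorptions and live fetuses reported as counts with percentages.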

Mus musculus [6] = experiment: Anticonvulsant activity in CF1 albino mouse assessed as inhibition of maximal electroshock-induced seizures at 300 mg/kg, ip after 0.5 hrs; format: functional, organism-based; design: dose 300 mg/kg; how it was run: as §1
Mus musculus [7] = experiment: Anticonvulsant activity in CF1 albino mouse assessed as inhibition of subcutaneous pentylenetetrazole-induced seizures at 100 mg/kg, ip after 4 hrs; format: functional, organism-based; design: dose 100 mg/kg; how it was run: as §2
Mus musculus [8] = experiment: Teratogenic effect in SWV mouse assessed as fetuses with neural tube deffects at 562 mg/kg, ip administered on morning of day 8 of gestation; format: toxicity, organism-based; design: dose 562 mg/kg, route intraperitoneal; details: in vivo
How it was run: (§4)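 Two-month-old nulligravid SWV females were mated overnight and checked for vaginal plugs the next morning; gestation onset was set at 10 p.m. the previous night. On gestation day 8.5, each dam received a single ip injection (0.55-2.7 mmol/kg range) or vehicle (25% aqueous Cremophor EL) at 10 μL/g body weight. Litters were scored for implants, resorptions, live and dead fetuses, and fetuses with neural tube defects.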

Mus musculus [9] = experiment: Neurotoxicity in CF1 albino mouse assessed as motor impairment at 30 mg/kg, ip after 0.5 hrs; format: toxicity, organism-based; design: dose 30 mg/kg, route intraperitoneal; details: in vivo
Rattus norvegicus [10] = experiment: Anticonvulsant activity in po dosed rat assessed as inhibition of maximal electroshock-induced seizures
Mus musculus [11] = experiment: Teratogenic effect in SWV mouse assessed as resorptions at 172 mg/kg, ip administered on morning of day 8 of gestation; format: toxicity, organism-based; design: dose 172 mg/kg, route intraperitoneal; details: in vivo; how it was run: as §3
Rattus norvegicus [12] = experiment: Anticonvulsant activity in Sprague-Dawley rat assessed as inhibition of maximal electroshock-induced seizures at 30 mg/kg, po after 15 mins
Mus musculus [13] = experiment: Teratogenic effect in SWV mouse assessed as fetuses with neural tube deffects at 340 mg/kg, ip administered on morning of day 8 of gestation; format: toxicity, organism-based; design: dose 340 mg/kg, route intraperitoneal; details: in vivo; how it was run: as §4
Mus musculus [14] = experiment: Neurotoxicity in CF1 albino mouse assessed as motor impairment at 300 mg/kg, ip after 4 hrs; format: toxicity, organism-based; design: dose 300 mg/kg, route intraperitoneal; details: in vivo
Mus musculus [15] = experiment: Teratogenic effect in SWV mouse assessed as live fetuses at 562 mg/kg, ip administered on morning of day 8 of gestation; format: toxicity, organism-based; design: dose 562 mg/kg, route intraperitoneal; details: in vivo; how it was run: as §3
Mus musculus [16] = experiment: Teratogenic effect in SWV mouse assessed as resorptions at 340 mg/kg, ip administered on morning of day 8 of gestation; format: toxicity, organism-based; design: dose 340 mg/kg, route intraperitoneal; details: in vivo; how it was run: as §3
Mus musculus [17] = experiment: Neurotoxicity in CF1 albino mouse assessed as motor impairment at 300 mg/kg, ip after 0.5 hrs; format: toxicity, organism-based; design: dose 300 mg/kg, route intraperitoneal; details: in vivo
Rattus norvegicus [18] = experiment: Neurotoxicity in Sprague-Dawley rat assessed as motor impairment at 30 mg/kg, po after 0.25 to 4 hrs; details: in vivo
Mus musculus [19] = experiment: Anticonvulsant activity in CF1 albino mouse assessed as inhibition of maximal electroshock-induced seizures at 30 mg/kg, ip after 4 hrs; format: functional, organism-based; design: dose 30 mg/kg; how it was run: as §1
Mus musculus [20] = experiment: Anticonvulsant activity in CF1 albino mouse assessed as inhibition of maximal electroshock-induced seizures at 300 mg/kg, ip after 4 hrs; format: functional, organism-based; design: dose 300 mg/kg; how it was run: as §1
Mus musculus [21] = experiment: Anticonvulsant activity in CF1 albino mouse assessed as inhibition of subcutaneous pentylenetetrazole-induced seizures at 100 mg/kg, ip after 0.5 hrs; format: functional, organism-based; design: dose 100 mg/kg; how it was run: as §2
Mus musculus [22] = experiment: Neurotoxicity in CF1 albino mouse assessed as motor impairment at 100 mg/kg, ip after 4 hrs; format: toxicity, organism-based; design: dose 100 mg/kg, route intraperitoneal; details: in vivo
Mus musculus [23] = experiment: Anticonvulsant activity in CF1 albino mouse assessed as inhibition of subcutaneous pentylenetetrazole-induced seizures at 30 mg/kg, ip after 0.5 hrs; format: functional, organism-based; design: dose 30 mg/kg; how it was run: as §2
Rattus norvegicus [24] = species on record: Rattus norvegicus; experiment: Protective index, ratio of TD50 for rat to ED50 for maximal electroshock-induced rat seizure model
Mus musculus [25] = experiment: Teratogenic effect in SWV mouse assessed as live fetuses at 340 mg/kg, ip administered on morning of day 8 of gestation; format: toxicity, organism-based; design: dose 340 mg/kg, route intraperitoneal; details: in vivo; how it was run: as §3
Mus musculus [26] = experiment: Anticonvulsant activity in CF1 albino mouse assessed as inhibition of subcutaneous pentylenetetrazole-induced seizures at 30 mg/kg, ip after 4 hrs; format: functional, organism-based; design: dose 30 mg/kg; how it was run: as §2
Mus musculus [27] = experiment: Teratogenic effect in SWV mouse assessed as live fetuses at 172 mg/kg, ip administered on morning of day 8 of gestation; format: toxicity, organism-based; design: dose 172 mg/kg, route intraperitoneal; details: in vivo; how it was run: as §4
Mus musculus [28] = experiment: Teratogenic effect in SWV mouse assessed as fetuses with neural tube deffects at 172 mg/kg, ip administered on morning of day 8 of gestation; format: toxicity, organism-based; design: dose 172 mg/kg, route intraperitoneal; details: in vivo; how it was run: as §4
Mus musculus [29] = experiment: Neurotoxicity in CF1 albino mouse assessed as motor impairment at 30 mg/kg, ip after 4 hrs; format: toxicity, organism-based; design: dose 30 mg/kg, route intraperitoneal; details: in vivo
[30] = Teratogenic effect in SWV mouse assessed as dead fetuses at 522 mg/kg, ip administered on morning of day 8 of gestation; details: in vivo, read-out: Ratio TD50/ED50
Mus musculus [31] = experiment: Teratogenic effect in SWV mouse assessed as fetuses with neural tube deffects at 310 mg/kg, ip administered on morning of day 8 of gestation; format: toxicity, organism-based; design: dose 310 mg/kg, route intraperitoneal; details: in vivo; how it was run: as §4
Mus musculus [32] = experiment: Teratogenic effect in SWV mouse assessed as fetuses with neural tube deffects at 156 mg/kg, ip administered on morning of day 8 of gestation; format: toxicity, organism-based; design: dose 156 mg/kg, route intraperitoneal; details: in vivo; how it was run: as §4
[33] = Teratogenic effect in SWV mouse assessed as dead fetuses at 91 mg/kg, ip administered on morning of day 8 of gestation; details: in vivo
Mus musculus [34] = experiment: Teratogenic effect in SWV mouse assessed as live fetuses at 511 mg/kg, ip administered on morning of day 8 of gestation; format: toxicity, organism-based; design: dose 511 mg/kg, route intraperitoneal; details: in vivo; how it was run: as §3
Mus musculus [35] = experiment: Teratogenic effect in SWV mouse assessed as resorptions at 156 mg/kg, ip administered on morning of day 8 of gestation; format: toxicity, organism-based; design: dose 156 mg/kg, route intraperitoneal; details: in vivo; how it was run: as §3
Mus musculus [36] = experiment: Teratogenic effect in SWV mouse assessed as live fetuses at 156 mg/kg, ip administered on morning of day 8 of gestation; format: toxicity, organism-based; design: dose 156 mg/kg, route intraperitoneal; details: in vivo; how it was run: as §4
Mus musculus [37] = experiment: Teratogenic effect in SWV mouse assessed as resorptions at 511 mg/kg, ip administered on morning of day 8 of gestation; format: toxicity, organism-based; design: dose 511 mg/kg, route intraperitoneal; details: in vivo; how it was run: as §3
Mus musculus [38] = experiment: Teratogenic effect in SWV mouse assessed as resorptions at 310 mg/kg, ip administered on morning of day 8 of gestation; format: toxicity, organism-based; design: dose 310 mg/kg, route intraperitoneal; details: in vivo; how it was run: as §3
Mus musculus [39] = experiment: Anticonvulsant activity in CF1 albino mouse assessed as inhibition of maximal electroshock-induced seizures at 100 mg/kg, ip after 0.5 hrs; format: functional, organism-based; design: dose 100 mg/kg; how it was run: as §1
Mus musculus [40] = experiment: Teratogenic effect in SWV mouse assessed as live fetuses at 310 mg/kg, ip administered on morning of day 8 of gestation; format: toxicity, organism-based; design: dose 310 mg/kg, route intraperitoneal; details: in vivo; how it was run: as §4

SMILES	Activity (Mus musculus [1])	Activity (Mus musculus [2])	Activity (Mus musculus [3])	Activity (Mus musculus [4])	Activity (Mus musculus [6])	Activity (Mus musculus [7])	Activity (Mus musculus [9])	ED50 (Rattus norvegicus [10]) [mg/kg]	Activity (Mus musculus [14])	Activity (Mus musculus [17])	Activity (Rattus norvegicus [18])	Activity (Mus musculus [19])	Activity (Mus musculus [20])	Activity (Mus musculus [21])	Activity (Mus musculus [22])	Activity (Mus musculus [23])	Ratio TD50/ED50 (Rattus norvegicus [24])	Activity (Mus musculus [26])	Activity (Mus musculus [29])	also measured
CCCC(C(=O)Nc1ccc(S(N)(=O)=O)cc1)C(C)CC (centres undefined)	inactive	inactive	Non-toxic	inactive	Active	inactive	Non-toxic	35.8	Non-toxic	Non-toxic	Non-toxic	inactive	Active	inactive	Non-toxic	inactive	>13.9	inactive	Non-toxic	Activity (Mus musculus [5]): 50%; Activity (Mus musculus [8]): 7.1%; Activity (Mus musculus [11]): 12%; Activity (Rattus norvegicus [12]): inactive; Activity (Mus musculus [13]): 5%; Activity (Mus musculus [15]): 50%; Activity (Mus musculus [16]): 33.3%; Activity (Mus musculus [25]): 66.7%; Activity (Mus musculus [27]): 88%; Activity (Mus musculus [28]): 7.8%
CCCC(CC)C(=O)Nc1ccc(S(N)(=O)=O)cc1 (centres undefined)	inactive	inactive	Non-toxic	inactive	inactive	inactive	Non-toxic	11.6	Non-toxic	Non-toxic	Non-toxic	inactive	Active	inactive	Non-toxic	inactive	>43.1	inactive	Non-toxic	selectivity ratio [30]: 43.1; Activity (Mus musculus [31]): 13.3%; Activity (Mus musculus [32]): 1%; ED50 [33]: 11.6 mg/kg; Activity (Mus musculus [34]): 1.5%; Activity (Mus musculus [35]): 15.7%; Activity (Mus musculus [36]): 84.3%; Activity (Mus musculus [37]): 98.5%; Activity (Mus musculus [38]): 72%; Activity (Mus musculus [39]): inactive; Activity (Mus musculus [40]): 28%
